Values after ≈ are worked out from the molar mass of the structure shown.
Assays:
Staphylococcus aureus [1] = experiment: In vitro antimicrobial activity against Staphylococcus aureus X400 strain; assay type: functional
Streptococcus pneumoniae = experiment: In vitro antimicrobial activity against Streptococcus pneumoniae PARK strain; assay type: functional
[2] = tested on: Staphylococcus epidermidis; experiment: In vitro antimicrobial activity against Staphylococcus epidermidis 222 strain; assay type: functional
Staphylococcus aureus [3] = experiment: In vitro antimicrobial activity against Staphylococcus aureus S13E strain; assay type: functional
Pseudomonas aeruginosa [4] = experiment: Antimicrobial activity against Pseudomonas PS18 strain; assay type: functional
Staphylococcus aureus [5] = experiment: In vitro antimicrobial activity against Staphylococcus aureus X1.1 strain; assay type: functional
Pseudomonas aeruginosa [6] = experiment: In vitro antimicrobial activity against Pseudomonas X239 strain; assay type: functional
Haemophilus influenzae = experiment: In vitro antimicrobial activity against Haemophilus influenzae C.L. strain; assay type: functional
Escherichia coli = experiment: In vitro evaluation of antimicrobial activity against Escherichia coli EC14 strain; assay type: functional
Klebsiella = experiment: In vitro antimicrobial activity against Klebsiella X26 strain; assay type: functional
[7] = tested on: Staphylococcus epidermidis; experiment: In vitro antimicrobial activity against Staphylococcus epidermidis 270 strain; assay type: functional
Enterobacter cloacae = experiment: In vitro evaluation of antimicrobial activity against Enterobacter cloacae EB5 strain; assay type: functional
Rattus norvegicus = organism: Rattus norvegicus; experiment: In vitro plasma protein binding was evaluated using Sprauge-Dawley rat at 20 ug/mL; assay type: ADME
Outline: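 Binding was measured by ultrafiltration (Centrifree micropartition) in pooled plasma (ICR mouse, Sprague–Dawley rat, rhesus monkey or human) at a drug concentration of 20 μg/mL.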

Staphylococcus aureus [8] = experiment: Minimum inhibitory concentration against sensitive strain of Staphylococcus aureus 446 in 4% of NaCl; assay type: functional
Staphylococcus aureus [9] = experiment: Minimum inhibitory concentration against heteroresistant strain of Staphylococcus aureus 430 in 4% of NaCl; assay type: functional
Staphylococcus aureus [10] = experiment: Minimum inhibitory concentration against homoresistant strain of Staphylococcus aureus 447 in the absence of NaCl; assay type: functional
Staphylococcus aureus [11] = experiment: Minimum inhibitory concentration against heteroresistant strain of Staphylococcus aureus 430 in the absence of NaCl; assay type: functional
Staphylococcus aureus [12] = experiment: Minimum inhibitory concentration against methicillin-resistant Staphylococcus aureus 430 (MRSA) in vitro using trypticase soy broth (TSB); assay type: functional
[13] = Tested against penicillin binding protein 2a (PBP2a) enzyme.
Staphylococcus aureus [14] = experiment: Minimum inhibitory concentration against sensitive strain of Staphylococcus aureus 446 in the absence of NaCl; assay type: functional
Staphylococcus aureus [15] = experiment: Minimum inhibitory concentration against homoresistant strain of Staphylococcus aureus 447 in 4% of NaCl; assay type: functional
Staphylococcus aureus [16] = experiment: Minimum inhibitory concentration against methicillin-resistant Staphylococcus aureus 430 (MRSA) in vitro using trypticase soy broth (TSB) with 4% NaCl; assay type: functional

Compound `Nc1nc(/C(=N\OCCF)C(=O)N[C@@H]2C(=O)N3C(C(=O)[O-])=C(Sc4nc5cncnc5s4)CC[C@H]23)cs1.[Na+]` has an MIC (Staphylococcus aureus [1]) of 16 µg/mL, an MIC (Streptococcus pneumoniae) of under 0.008 µg/mL and an MIC [2] of 0.5 µg/mL. The MIC (Staphylococcus aureus [3]) was 8 µg/mL, the MIC (Pseudomonas aeruginosa [4]) was 128 µg/mL and the MIC (Staphylococcus aureus [5]) was 0.125 µg/mL. It also gave an MIC (Pseudomonas aeruginosa [6]) of 128 µg/mL, an MIC (Haemophilus influenzae) of 0.03 µg/mL and an MIC (Escherichia coli) of 0.25 µg/mL. For the same compound, the MIC (Klebsiella) was 0.03 µg/mL, the MIC [7] was 2 µg/mL and the MIC (Enterobacter cloacae) was 2 µg/mL.

In the case of `Nc1nc(/C(=N\OCCF)C(=O)N[C@@H]2C(=O)N3C(C(=O)[O-])=C(Sc4nc5ccncc5s4)CC[C@H]23)cs1.[Na+]`, the MIC (Staphylococcus aureus [1]) is reported as 8 µg/mL, the MIC (Streptococcus pneumoniae) is reported as under 0.008 µg/mL and the MIC [2] is reported as 0.5 µg/mL. It also gave an MIC (Staphylococcus aureus [3]) of 4 µg/mL, an MIC (Pseudomonas aeruginosa [4]) of 64 µg/mL and an MIC (Staphylococcus aureus [5]) of 0.125 µg/mL. The MIC (Pseudomonas aeruginosa [6]) was over 128 µg/mL, the MIC (Haemophilus influenzae) was 0.015 µg/mL and the MIC (Escherichia coli) was 0.25 µg/mL. It also gave an MIC (Klebsiella) of 0.06 µg/mL, an MIC [7] of 2 µg/mL and an MIC (Enterobacter cloacae) of 2 µg/mL.

In the case of `Nc1nc(/C(=N\OCCF)C(=O)N[C@@H]2C(=O)N3C(C(=O)[O-])=C(Sc4nc5cc(Cl)ccc5s4)CC[C@H]23)cs1.[Na+]`, the MIC (Staphylococcus aureus [1]) is reported as 8 µg/mL, the MIC (Streptococcus pneumoniae) is reported as under 0.008 µg/mL and the MIC [2] is reported as 0.5 µg/mL. For the same compound, the MIC (Staphylococcus aureus [3]) was 4 µg/mL, the MIC (Pseudomonas aeruginosa [4]) was 64 µg/mL and the MIC (Staphylococcus aureus [5]) was 0.125 µg/mL. For the same compound, the MIC (Pseudomonas aeruginosa [6]) was over 128 µg/mL, the MIC (Haemophilus influenzae) was 0.06 µg/mL and the MIC (Escherichia coli) was 0.25 µg/mL. The MIC (Klebsiella) was 0.06 µg/mL, the MIC [7] was 0.5 µg/mL and the MIC (Enterobacter cloacae) was 2 µg/mL.

`CCOC(=O)c1csc(SC2=C(C(=O)[O-])N3C(=O)[C@@H](NC(=O)/C(=N/OCCF)c4csc(N)n4)[C@H]3CC2)n1.[Na+]` showed an MIC (Staphylococcus aureus [1]) of 32 µg/mL, an MIC (Streptococcus pneumoniae) of under 0.008 µg/mL and an MIC [2] of 2 µg/mL. For the same compound, the MIC (Staphylococcus aureus [3]) was 16 µg/mL, the MIC (Pseudomonas aeruginosa [4]) was 128 µg/mL and the MIC (Staphylococcus aureus [5]) was 1 µg/mL. The MIC (Pseudomonas aeruginosa [6]) was over 128 µg/mL, the MIC (Haemophilus influenzae) was 0.06 µg/mL and the MIC (Escherichia coli) was 0.5 µg/mL. For the same compound, the MIC (Klebsiella) was 0.06 µg/mL, the MIC [7] was 2 µg/mL and the MIC (Enterobacter cloacae) was 4 µg/mL.

For `Cn1c(SC2=C(C(=O)[O-])N3C(=O)[C@@H](NC(=O)/C(=N/OCCF)c4csc(N)n4)[C@H]3CC2)n[nH]c(=O)c1=O.[Na+]`, the MIC (Staphylococcus aureus [1]) was 128 µg/mL, the MIC (Streptococcus pneumoniae) was 0.015 µg/mL and the MIC [2] was 2 µg/mL. For the same compound, the MIC (Staphylococcus aureus [3]) was 64 µg/mL, the MIC (Pseudomonas aeruginosa [4]) was 32 µg/mL and the MIC (Staphylococcus aureus [5]) was 0.5 µg/mL. The MIC (Pseudomonas aeruginosa [6]) was 32 µg/mL, the MIC (Haemophilus influenzae) was 0.03 µg/mL and the MIC (Escherichia coli) was 0.06 µg/mL. The MIC (Klebsiella) was 0.06 µg/mL, the MIC [7] was 8 µg/mL and the MIC (Enterobacter cloacae) was 0.5 µg/mL.

For `Nc1nc(/C(=N\OCCF)C(=O)N[C@@H]2C(=O)N3C(C(=O)[O-])=C(Sc4nc(-c5ccccn5)cs4)CC[C@H]23)cs1.[Na+]`, the MIC (Staphylococcus aureus [1]) was 32 µg/mL, the MIC (Streptococcus pneumoniae) was under 0.008 µg/mL and the MIC [2] was 0.5 µg/mL. It also gave an MIC (Staphylococcus aureus [3]) of 16 µg/mL, an MIC (Pseudomonas aeruginosa [4]) of 64 µg/mL and an MIC (Staphylococcus aureus [5]) of 0.25 µg/mL. It also gave an MIC (Pseudomonas aeruginosa [6]) of 32 µg/mL, an MIC (Haemophilus influenzae) of 0.03 µg/mL and an MIC (Escherichia coli) of 0.5 µg/mL. The MIC (Klebsiella) was 0.03 µg/mL, the MIC [7] was 2 µg/mL and the MIC (Enterobacter cloacae) was 2 µg/mL.

Work on `Nc1nc(/C(=N\OCCF)C(=O)N[C@@H]2C(=O)N3C(C(=O)[O-])=C(Sc4nccs4)CC[C@H]23)cs1.[Na+]` yielded an MIC (Staphylococcus aureus [1]) of 64 µg/mL, an MIC (Streptococcus pneumoniae) of under 0.008 µg/mL and an MIC [2] of 0.5 µg/mL. It also gave an MIC (Staphylococcus aureus [3]) of 16 µg/mL, an MIC (Pseudomonas aeruginosa [4]) of 32 µg/mL and an MIC (Staphylococcus aureus [5]) of 0.25 µg/mL. It also gave an MIC (Pseudomonas aeruginosa [6]) of 128 µg/mL, an MIC (Haemophilus influenzae) of under 0.008 µg/mL and an MIC (Escherichia coli) of 0.125 µg/mL. For the same compound, the MIC (Klebsiella) was under 0.008 µg/mL, the MIC [7] was 4 µg/mL and the MIC (Enterobacter cloacae) was 1 µg/mL.

For `CO/N=C(\C(=O)N[C@@H]1C(=O)N2C(C(=O)O)=C(COC(C)=O)CS[C@H]12)c1csc(N)n1` [CEFOTAXIME], the MIC (Staphylococcus aureus [1]) was 64 µg/mL (≈ 141 µM), the MIC (Streptococcus pneumoniae) was 0.015 µg/mL (≈ 0.0329 µM) and the MIC [2] was 2 µg/mL (≈ 4.39 µM). It also gave an MIC (Staphylococcus aureus [3]) of 8 µg/mL (≈ 17.6 µM), an MIC (Pseudomonas aeruginosa [4]) of 16 µg/mL (≈ 35.1 µM) and an MIC (Staphylococcus aureus [5]) of 2 µg/mL (≈ 4.39 µM). For the same compound, the MIC (Pseudomonas aeruginosa [6]) was 8 µg/mL (≈ 17.6 µM), the MIC (Haemophilus influenzae) was 0.015 µg/mL (≈ 0.0329 µM) and the MIC (Escherichia coli) was 0.03 µg/mL (≈ 0.0659 µM). The Bound (Rattus norvegicus) was 88.5%, the MIC (Klebsiella) was under 0.008 µg/mL and the MIC [7] was 8 µg/mL (≈ 17.6 µM). It also gave an MIC (Enterobacter cloacae) of 0.25 µg/mL (≈ 0.549 µM).

`COc1cccc(OC)c1C(=O)N[C@@H]1C(=O)N2[C@@H]1SC(C)(C)[C@@H]2C(=O)O` [METHICILLIN] gave an MIC (Staphylococcus aureus [8]) of 1 µg/mL (≈ 2.63 µM), an MIC (Staphylococcus aureus [9]) of 256 µg/mL (≈ 673 µM) and an MIC (Staphylococcus aureus [1]) of 64 µg/mL (≈ 168 µM). For the same compound, the MIC (Streptococcus pneumoniae) was 0.5 µg/mL (≈ 1.31 µM), the MIC (Staphylococcus aureus [10]) was over 512 µg/mL and the MIC [2] was 4 µg/mL (≈ 10.5 µM). It also gave an MIC (Staphylococcus aureus [11]) of 8 µg/mL (≈ 21 µM), an MIC (Staphylococcus aureus [12]) of 8 µg/mL (≈ 21 µM) and an MIC (Staphylococcus aureus [3]) of 8 µg/mL (≈ 21 µM). The MIC (Pseudomonas aeruginosa [4]) was over 128 µg/mL, the IC50 [13] was 456 µg/mL (≈ 1200 µM) and the MIC (Staphylococcus aureus [5]) was 2 µg/mL (≈ 5.26 µM). It also gave an MIC (Pseudomonas aeruginosa [6]) of over 128 µg/mL, an MIC (Haemophilus influenzae) of 4 µg/mL (≈ 10.5 µM) and an MIC (Escherichia coli) of over 128 µg/mL. The MIC (Staphylococcus aureus [14]) was 1 µg/mL (≈ 2.63 µM), the MIC (Staphylococcus aureus [15]) was over 512 µg/mL and the MIC (Klebsiella) was 32 µg/mL (≈ 84.1 µM). The MIC [7] was 4 µg/mL (≈ 10.5 µM), the MIC (Enterobacter cloacae) was over 128 µg/mL and the MIC (Staphylococcus aureus [16]) was 256 µg/mL (≈ 673 µM).

In the case of `CCOc1ccc2ccccc2c1C(=O)N[C@@H]1C(=O)N2[C@@H]1SC(C)(C)[C@@H]2C(=O)O` [NAFCILLIN], the MIC (Staphylococcus aureus [8]) is reported as 0.25 µg/mL (≈ 0.603 µM), the MIC (Staphylococcus aureus [9]) is reported as 64 µg/mL (≈ 154 µM) and the MIC (Staphylococcus aureus [10]) is reported as 128 µg/mL (≈ 309 µM). For the same compound, the MIC (Staphylococcus aureus [11]) was 1 µg/mL (≈ 2.41 µM), the MIC (Staphylococcus aureus [12]) was 0.25 µg/mL (≈ 0.603 µM) and the IC50 [13] was 200 µg/mL (≈ 483 µM). For the same compound, the MIC (Staphylococcus aureus [14]) was 0.25 µg/mL (≈ 0.603 µM), the MIC (Staphylococcus aureus [15]) was 128 µg/mL (≈ 309 µM) and the MIC (Staphylococcus aureus [16]) was 32 µg/mL (≈ 77.2 µM).

Reference: ChEMBL document CHEMBL1127066, “Discovery and structure-activity relationship of a series of 1-carba-1-dethiacephems exhibiting activity against methicillin-resistant Staphylococcus aureus” (J Med Chem, 1993)
